Test results published in the EternaBench riboswitch data.

System: MS2 coat protein
Assay: apparent Kd, MS2 coat protein; higher = weaker binding; RNA-MaP array
Summary of the method: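 Designed RNAs were produced on an Illumina sequencing chip by transcription of sequenced DNA templates. Binding to fluorescently labeled MS2 coat protein (1.5 nM to 3 μM) was measured at room temperature with or without input ligand. The apparent Kd is the median of per-cluster binding-curve fits. Designs were excluded when measured on fewer than 10 clusters.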

[1] = designed as: ON switch for flavin mononucleotide, no ligand
[2] = ligand present: flavin mononucleotide, designed as: ON switch for flavin mononucleotide
[3] = designed as: OFF switch for flavin mononucleotide, no ligand
[4] = ligand present: flavin mononucleotide, designed as: OFF switch for flavin mononucleotide
[5] = designed as: OFF switch for theophylline, no ligand
[6] = ligand present: theophylline, designed as: OFF switch for theophylline
[7] = designed as: ON switch for tryptophan, no ligand
[8] = ligand present: tryptophan, designed as: ON switch for tryptophan
[9] = designed as: ON switch for theophylline, no ligand
[10] = ligand present: theophylline, designed as: ON switch for theophylline
[11] = designed as: OFF switch for tryptophan, no ligand
[12] = ligand present: tryptophan, designed as: OFF switch for tryptophan

Row | Sequence | apparent Kd [1] [nM] | apparent Kd [2] [nM] | apparent Kd [3] [nM] | apparent Kd [4] [nM] | other results
1 | UAUAGGACUUAAGGAUAUGGCACCGGUGUCCCGCCAGAAGGUAAGGACCACACAUGAGGAUCACCCAUGUUCUCGAGAAUGGGA | 145 | 112 |  |  | 
2 | GCCCAUUAAGACAUGAGGAUCACCCAUGUCACCGGGUAUGCCAGAAGGCUCUUAUAGAAGUAACGAGAGGAUAUGGGUGCUACU | 23.3 | 13.8 |  |  | 
3 | AAACACUCAUAAGGAUAUGCAGCGCUUAGACAUGAGGAUCACCCAUGUGAUGCAGGGAAGUCCCGGCAGAAGGUAAGUAAGUAC | 14.4 | 13 |  |  | 
4 | CCGUGGCAUCAACAGGAUAUGCUAUCAAAGACAUGAGGAUCACCCAUGUGGGUAUAUUACUUCCGGCAGAAGGGUUUAAGGGUUAC | 36.6 | 28.9 |  |  | 
5 | ACAUGCUCUGAGGAUAUCAAUAAUCCCUAUUACUGAGAAGGCAGCACAUGAGGAUCACCCAUGUGAGGUGAGUC |  |  | 34.5 | 58.8 | 
6 | CCGGUCCACUAGGAUAUGCGGAGUGUAUAUCACGCAGAAGGAGUCACAUGAGGAUCACCCAUGUGCGUGGGUUG |  |  | 9.4 | 9.16 | 
7 | GCUCGUUGCAUGGAUACCAGUUGAUAGGCCGCCUCCGGAUACAUGAGGAUCACCCAUGUCAACCCUUGGCAGCCACCCAAUAGGG |  |  |  |  | apparent Kd [5]: 9.36 nM; apparent Kd [6]: 18.1 nM
8 | UCGUCGCUUCAGAAGGACAGACAAUCGUGCACUGUAGGAUAUGAGACGCGACAUGAGGAUCACCCAUGUGAACGGUUCGUAUAA |  |  | 25.1 | 53 | 
9 | ACCGGACAUGAGGAUCACCCAUGUCUUGCAUAGGUAGGAUAUGAAUCAAGGACUUGAUCAUCAGAAGGACCCAGGC | 8.44 | 7.13 |  |  | 
10 | AAUAGUUCUGGAGGAUAUUGUACAUGAGGAUCACCCAUGUUAUCUACUGCUAUGGUUGACCUGCGCAAGAAGGCCACGUUCCUG |  |  | 12.6 | 20.5 | 
11 | UCAUUUUUCACGGCCGCCACUUCAAGGUCCUGAGGCUGGGCAACACAUGAGGAUCACCCAUGUCGAAGGACCGGGUGAAGCUACC |  |  |  |  | apparent Kd [7]: 114 nM; apparent Kd [8]: 183 nM
12 | ACACAUGAGGAUCACCCAUGUCGUGAGAGCUCAGUCGUGCGUUAGGAUAUCAUUCUGUUAGUGUUUGAGAAGGAACGGGUAACC |  |  | 50.1 | 43.3 | 
13 | ACUCGAUUACACAACCCGACAUGAGGAUCACCCAUGUAUCCGAGAAGGGCUAAUAUAUUCAGGAAGCAGGAUAUCGAAUCAAUA | 87.5 | 50.5 |  |  | 
14 | ACUAGACAUGAGGAUCACCCAUGUGAGGAUAUCUUGCUAUGCACUAUGGGCCAACGGAAGAGAAGGCACUGGGA |  |  | 45.7 | 93.2 | 
15 | ACAGUAAAUGUGUAGGAUAUGAACUAAACCACAUGAGGAUCACCCAUGUAACGAUUGGAUGGCCUUCAGAAGGACAGGGUUAUUGC | 304 | 215 |  |  | 
16 | AAUCAUAAUAAAGGAUAUACAACACAACAGGUGGUAGAAGGAUAUGGAGAUGGAACACACAUGAGGAUCACCCAUGUAAAUAGC | 13 | 9.95 |  |  | 
17 | UAAGCACAUGAGGAUCACCCAUGUGAGGAUAUGAGUGUCGGUCGAGAAGAGCGUCCAAUCAGAAGGCACAGGAU |  |  | 12.9 | 11.6 | 
18 | UCUGCGUCAGUCAGGAUAUGUUGCCAAAUUAUGGCACAGAAGGGACAUGAGGAUCACCCAUGUAGCGUCUCCGU |  |  | 10.2 | 10.4 | 
19 | CUCCCACUAUCUGAUACCAGAGGAUAAACGUAGACUGGGAACAUGAGGAUCACCCAUGUCCUCCCUUGGCAGCAGGACUUAUCUC |  |  |  |  | apparent Kd [5]: 21.9 nM; apparent Kd [6]: 38.3 nM
20 | CAUGAUAAGUUGGAUACCAGCAUAUGGAACAACAUGAGGAUCACCCAUGUCAAAUGACAUUGCCCUUGGCAGCCACCUACUGUCA |  |  |  |  | apparent Kd [9]: 20.3 nM; apparent Kd [10]: 11.1 nM
21 | GGUGACCCUGUUCCACAUGAGGAUCACCCAUGUUACCACUAUUAGGAUAUGCUUACAUGUACACUGCAGAAGGAAUAGGUAAGA |  |  | 103 | 442 | 
22 | GAAGCUCGCGAUGAUACCAGCUCGACUGAUAACAUGAGGAUCACCCAUGUUGUGCGCCCUAGCCCUUGGCAGCAUGACAUAUUCG |  |  |  |  | apparent Kd [9]: 110 nM; apparent Kd [10]: 71.1 nM
23 | CAUUAAACAGCAGGAUAUACUAGUGUGAUACUGGUAGAAGGGCUCCUCACCCACAUGAGGAUCACCCAUGUGACAUCUACCUUA | 314 | 146 |  |  | 
24 | UAAUAUGGAGGAUAUAAAGUCGAAGACAUGAGGAUCACCCAUGUCCUUGGUUGAAAGAGGUUAGAAGGCCAUAGUA |  |  | 9.47 | 9.66 | 
25 | UGGUAUGAAGGAUAUGACUAAGUUCACAUGAGGAUCACCCAUGUAACGUCCUCGACAUGUUCAGAAGGUCAGGCGA |  |  | 11.7 | 11.4 | 
26 | CGCCCAGUUACGGCCGCCACUUCGAUGGCAAAUGUCGAGCCUCCACAUGAGGAUCACCCAUGUCGAAGGACCGGGUACUGCUUGC |  |  |  |  | apparent Kd [7]: 31.9 nM; apparent Kd [8]: 110 nM
27 | GAAAAUUCCUAGAAGGCGGAUUAUACUUGGUUGAACAUGAGGAUCACCCAUGUAUCUGGCAAACCCGAGGAUAUAGAUUUUCCA | 56.2 | 31.2 |  |  | 

Row | Sequence | apparent Kd [1] [nM] | apparent Kd [2] [nM] | apparent Kd [3] [nM] | apparent Kd [4] [nM] | other results
28 | CGUGUACAUGAGGAUCACCCAUGUUAGGAUAUCUUACCAAAGUCGAGGUGACUCCGGGAGAGAAGGAACUGGCA |  |  | 78.6 | 79.1 | 
29 | AAAAGACAUGAGGAUCACCCAUGUAGAGAUACCAGAUGCAUGGACAUCCCUUGGCAGCUCGUCACUUUCUAUAUUUUCCAGACGC |  |  |  |  | apparent Kd [9]: 46.9 nM; apparent Kd [10]: 21.9 nM
30 | AGGCGGGUAGGAUAUACCUUGUUCCUAGUAUCCAGUCGAGGACAUGAGGAUCACCCAUGUAGAAGGACCCAUUC |  |  | 30.9 | 36.5 | 
31 | GCCAGUGUCUAGGAUAUCACGCCGCGUUGCAGGUGAGAAGGAGACACAUGAGGAUCACCCAUGUGUCCGAUAGG |  |  | 7.12 | 9.49 | 
32 | CGGGCGAAGCCUUUCACAUGAGGAUCACCCAUGUCUAAUACGAAGGAUAUCCUCGCCGGAGCUAAGGAGAAGGUCGACAUAGUU |  |  | 18.9 | 19.2 | 
33 | GAUAAGGAAGGAUAUACAAAGGAACAAAUACACAUUCUAAAACAUGAGGAUCACCCAUGUAGAAGGACCAACAA |  |  | 6.97 | 6.83 | 
34 | GACUACCAGGAAGGAUAUGCCUAUAACUGAAAGACAUGAGGAUCACCCAUGUAUUGGGCGAACCUGCAGAAGGUCCGACUAGAC |  |  | 40.6 | 41.2 | 
35 | UUGUGGUAGGCGCAUACUCAUUUAUACAAGCGAGGACCGGUACGGCCGCCACUCGGAAUAAAACAUGAGGAUCACCCAUGUACCG |  |  |  |  | apparent Kd [11]: 13.7 nM; apparent Kd [12]: 19.1 nM
36 | ACCAACCACACCCUUCACUGUUUUCGCCGCCGAGGACCGGUACGGCCGCCACUCGUACAAAGACAUGAGGAUCACCCAUGUGCCU |  |  |  |  | apparent Kd [11]: 14.5 nM; apparent Kd [12]: 21.4 nM
37 | CAAGCAUGAGAGAAGGUCCCAUCUAAACAUGAGGAUCACCCAUGUGAUACGGUGCUAUUGUGAAGGAAGGAUAUCUCAGUUAAU | 61.7 | 16.8 |  |  | 
38 | UGUUUACAUGAGGAUCACCCAUGUGUUAUCGUAUUAGGAUAUGCAUGACGAUGAUUUUCGGCAGAAGGAAUGCGCA | 439 | 101 |  |  | 
39 | CACAACGGUAGUUAGGAUAUCCAUAUGCGUACAUGAGGAUCACCCAUGUAAUUACAGAAAUGAUAGGAGAAGGAACGCAUCCGAAA | 33.3 | 21 |  |  | 
40 | UUUACAUGAGGAUCACCCAUGUUCCCUUGUGACACGUUUUUCAGAAGGACAGGCAUAAUUUGGAUGUAGGAUAUGAAUUAGUGC |  |  | 24.9 | 21.9 | 
41 | ACACAUGAGGAUCACCCAUGUAGAUAUGGGCUCACUAUCACUAGAAGGACUUUGCUCUCUUGGAAGUAGGAUAUAGUACGCUGG |  |  | 163 | 134 | 
42 | GACAUGAGGAUCACCCAUGUUUCGGUUACAUUGUAAUCAUGAUAGGAUAUCUCUGCUGUGGUGAGAGAGAAGGAUCGUCUGCUU | 13 | 10.6 |  |  | 
43 | GGAAUGUAAGGAUAUACCCGUAAGGUAGGGAUCGCAUCGGCGUAGAAGGUACAUGAGGAUCACCCAUGUUCAGC |  |  | 7.78 | 7.97 | 
44 | AAAUAAAUAGCAGGAUAUGGGAAACAUGAGGAUCACCCAUGUCAUAAAUAGCGAAAAUAACACAUCCAGAAGGGCAAGAAUCAA | 412 | 137 |  |  | 
45 | GGAUCGCGAGGAUAUACAUGAGGAUCACCCAUGUUUACUCACACAUUUUUAUUCUUCCGUAGAAGGCGCGCAAG |  |  | 5.52 | 5.4 | 
46 | CUCGUCAACUCGGCCGCCACUGACGUGUGGUCAGGCCUGUAGAAACACAUGAGGAUCACCCAUGUCAGGACCGGGAGCUUUAUUA |  |  |  |  | apparent Kd [11]: 46.9 nM; apparent Kd [12]: 58.2 nM
47 | AUGAUCAUAGUAAGGAUAUCCGGACCAAUAGCAAAGGAGAAGGUACAUGAGGAUCACCCAUGUUUAUUAAUACU |  |  | 9.11 | 9.98 | 
48 | AUUGAGACCUAGAAGGCGAAAACAUGAGGAUCACCCAUGUAGAUAACACCUACAUGAGCGAAAUACGAGGAUAUAGGAAAACUC |  |  | 356 | 351 | 
49 | UGUAUAGCCACUCAGGAUAUAGUUCAUCACACAUGAGGAUCACCCAUGUUACCAAUAUCAUCUGACUAGAAGGGAGAGACUUGCGU | 13.4 | 9.17 |  |  | 
50 | ACUUGUGAGUCGGCCGCCACUCACCGGUAGUGUCACUCGUUCACAAACAUGAGGAUCACCCAUGUGAGGACCGGGACAGUCGGGU |  |  |  |  | apparent Kd [11]: 17.2 nM; apparent Kd [12]: 25.8 nM
51 | UUGAGACAACACCCAACAUGAGGAUCACCCAUGUCACCGAGAGAGGAUAUGCACGAGUAGGUCCAGCAGAAGGCUCUAUGUCAA | 115 | 15.9 |  |  | 
52 | CGCUACAUGAGGAUCACCCAUGUUACUCCGCGAGGACCGGUACGGCCGCCACUCGGCAGUUUGCGCCGCCGGAGGCACUCUUCAG |  |  |  |  | apparent Kd [7]: 27 nM; apparent Kd [8]: 33.1 nM
53 | AACGAAUGAGGAUAUACAUGAGGAUCACCCAUGUGAAAGGGAGGUUGAAGAUUUGACAGUAGAAGGCAUAUGAC |  |  | 94.2 | 80 | 
54 | CAACAUGAGGAUCACCCAUGUGGAGGUCCCGUUACCGGCGGAUAGGAUAUGGAACGCAGCGAAAACCAGAAGGAUCUAUAGGAC |  |  |  | 112 | 
